Screening data as filed in PubChem BioAssay.
sdo1 growth: sdo1-depleted yeast growth rescue; z-score at 10 µM; S. cerevisiae sdo1-depleted JHY4D growth rescue, OD600 30 h; active compounds read high; pdr5 snq2 efflux-pump mutant strain; hit rate 0.21% among 140,000; AID 817;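 active = z-score above 3 at both the 24 hr and the 30 hr optical density reads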
Yeast lifespan up: extends the lifespan of yeast | hit rate 0.68% among 130,000 | inhibition of the nicotinamide effect, % at 10 µM | S. cerevisiae growth with nicotinamide, OD615; deaD strain in restrictive glucose medium;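 active = inhibition above a set limit, placed 3 SD over the median of all compounds, cut at about 26% in these data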
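assay system = DeaD-strain S. cerevisiae | buffer or medium = restrictive glucose medium | reagent = 1.5 mM nicotinamide | compound = 10 µM single point, 0.25% DMSO | incubation = 48 h compound exposure at 30 °C, humidified | signal = OD615 measurement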
RAM network inh: inhibitors of the yeast RAM network | S. cerevisiae dse1pr::URA3 reporter, 5-FOA growth OD615, 2 d; analog-sensitive cbk1-as2 kinase mutant strain | inhibition, % at 50 µM | hit rate 1.8% among 190,000 | AID 868;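 active = inhibition above a set limit, 3 SD over mean compound inhibition, cut at about 8.4% in these data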;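 note: inhibition rescues growth on 5-FOA so higher OD means more RAM inhibition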
Measles CPE: protection of cells from measles virus. Measles virus-infected cells, CPE protection, absorbance. protection (pct of control), % at 4 µM. hit rate 1.5% among 140,000. AID 841; in the data active = protection mostly above about 24%, no sharp cut-off; inactive = mostly below about 26%
Yeast growth inh: yeast BB579 growth reduction in restrictive medium; S. cerevisiae BB579 growth, OD615, 48 h; inhibition, % at 10 µM; hit rate 0.51% among 140,000;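 active = inhibition above a set limit, 3 SD over the mean compound inhibition, cut at about 44% in these data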
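Detection: OD615 turbidity measurement; Material: Saccharomyces cerevisiae DeaD strain BB579, replicative lifespan model yeast; Timing: 48 h exposure, 30 °C; Doses: single 10 µM dose; Medium: CSMM-D restrictive synthetic medium containing dextrose (glucose); Controls: amphotericin B at 10 µg/mL as positive control.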
Large screens that a line does not name were inactive. Hits are enriched below; roughly 3.8% of the tested compounds scored in any of these assays.

Cc1cc(C)n(-c2cc(N3CCN(C(=O)c4cccc(F)c4)CC3)ccc2[N+](=O)[O-])n1	none
CCOc1ccc(-n2c(C)cc(C(=O)NS(=O)(=O)c3ccc(C)cc3)c2C)cc1	none
CC1CCN(C(=O)Cn2cc3c(n2)CCCC3)CC1	none
COc1ccc(C2(C(=O)NCCCN(C)C)CCOCC2)cc1	none
O=C(Nc1ccccc1Cl)c1ccc(COc2ccc3c(c2)CCC3)cc1	RAM network inh 10.8
ClC(Br)=C(n1cnc2ccccc21)n1cnc2ccccc21	Yeast lifespan up 41.3
COc1cc(NC(=O)c2cccc(Cl)c2)ccc1NC(=O)c1cccs1	RAM network inh 9.3 (no result: sdo1 growth, Yeast lifespan up, Measles CPE, Yeast growth inh)
CCOCN(C(=O)Cn1cnc2ccccc21)c1c(C)cccc1CC	none (no result: sdo1 growth, Yeast lifespan up, Measles CPE, Yeast growth inh)
O=C(COC(=O)c1ccccc1Nc1ccccc1)c1ccccc1	RAM network inh 9.8
O=C(COC(=O)c1ccc2ccccc2n1)c1ccccc1	none (no result: sdo1 growth, Yeast lifespan up, Measles CPE, Yeast growth inh)
O=c1c2[nH]c3ccccc3c2ncn1Cc1ccco1	Yeast lifespan up 71.9
CCN(CC)S(=O)(=O)c1cccc(NC(=O)C(=O)c2c(-c3ccccc3)cc3ccccn23)c1	RAM network inh 9.9
COC(=O)C1=C(O)CSC1=Nc1ccc(C)cc1	Measles CPE 26
O=c1cc(O)c2c(=O)n(-c3ccccc3)c3c(c2o1)CCCCCC3	Yeast lifespan up 46.5, Measles CPE 35.8
CCCCCNCC(=O)Nc1cccc(C(=O)Nc2cccc(C(F)(F)F)c2)c1	none (no result: sdo1 growth, Yeast lifespan up, Measles CPE, Yeast growth inh)
C=CCN1C(=O)C(C)(C)N(C(C)=O)c2ccccc21	Yeast lifespan up 28, Measles CPE 20
CCOc1ccc2nc(NCCNC(=O)Nc3ccccc3)c(C#N)cc2c1	Yeast lifespan up 104.0
COc1cc2c(cc1NC(=S)Nc1cccc(C(F)(F)F)c1)oc1ccccc12	none
CCOc1cc(/C=C/C(=O)c2ccc(C)cc2)ccc1OCC(=O)N(C)C	none
CCOC(=O)c1sc2nc(CC(=O)OC)nc(NCC(=O)OC)c2c1C	none
S=C(NCc1ccccc1)NNc1nc2ccccc2[nH]1	none (no result: sdo1 growth, Yeast lifespan up, Measles CPE, Yeast growth inh)
CCCC(c1nnnn1Cc1ccco1)N1CCN(C(=O)c2ccco2)CC1 (centres undefined)	Measles CPE 44.0
O=C1CCCc2c1cc(C(=O)O)c(=O)n2-c1ccccc1	none (no result: sdo1 growth, Yeast lifespan up, Measles CPE, Yeast growth inh)
COc1ccc(NC(=S)N/N=C/c2cccn2Cc2ccc(F)cc2)cc1	none (no result: sdo1 growth, Yeast lifespan up, Measles CPE, Yeast growth inh)
Cc1ccc(C)c(N2CCN(c3ncnc4c3cnn4-c3ccccc3)CC2)c1	Measles CPE 51.0
Cc1onc(-c2ccccc2)c1C(=O)N/N=C/c1cccc(O)c1	none
NC(=O)C1c2ccccc2CSc2ccccc21 (centres undefined)	none
c1ccc(-n2c(-c3ccco3)nnc2-c2ccco2)cc1	Yeast growth inh 47.5
CCOC(=O)C(=Cc1cc(=O)c(OC)co1)C(=O)OCC	Yeast lifespan up 35.4
CCOC(=O)CCc1c(C)nc2ncnn2c1C	none
CCCCCCN(C(=O)CCCCCN1C(=O)NC(c2ccc(Cl)cc2)C(C(=O)OCc2ccccc2)=C1C)C(C(=O)NCCCC)c1ccc(OCC(=O)OC)c(C(=O)OC)c1 (centres undefined)	RAM network inh 10.2
Brc1cc2c(cc1Cn1c(-c3cncs3)nc3ccccc31)OCO2	RAM network inh 10
O=C(Oc1c(Cl)cc(Cl)c2cccnc12)c1cccc([N+](=O)[O-])c1	Yeast growth inh 99.8
COc1ccc(NC(=O)N2CCCC(c3nc(-c4ccc(OC)cc4)no3)C2)cc1 (centres undefined)	none (no result: sdo1 growth, Yeast lifespan up, Measles CPE, Yeast growth inh)
COC(=O)c1c(NC(=O)c2ccco2)sc(C(=O)N2CCCC2)c1C	none
CN1CCC(NC(=S)Nc2cccc([N+](=O)[O-])c2)CC1	none (no result: sdo1 growth, Yeast lifespan up, Measles CPE, Yeast growth inh)
Cc1cccc(NC(=O)Cn2cnc3c(oc4nc5c(cc43)COC(C)(C)C5)c2=O)c1	RAM network inh 8.5
CCCCc1n[nH]c(=S)n1Cc1ccc(Cl)cc1	none (no result: sdo1 growth, Yeast lifespan up, Measles CPE, Yeast growth inh)
CN(Cc1nc(-c2cccs2)no1)CC1COCCO1 (centres undefined)	none (no result: sdo1 growth, Yeast lifespan up, Measles CPE, Yeast growth inh)
CCN(CC)S(=O)(=O)c1cccc(C(=O)Nc2cc(C)cc(C)c2)c1	RAM network inh 8.5
Cc1nn(CCC(N)=S)c2nc(-c3cccs3)cc(C(F)(F)F)c12	none
O=C(NCc1ccc2c(c1)OCO2)c1ccc(CSCc2ccccc2Cl)o1	RAM network inh 11
Cc1ccc(-n2c(C)cc(C(=O)NS(=O)(=O)c3ccc(C)cc3)c2C)cc1	RAM network inh 8.6
CN([C@@H](Cc1ccc(OS(=O)(=O)c2cccc3cnccc23)cc1)C(=O)N1CCN(c2ccccc2)CC1)S(=O)(=O)c1cccc2cnccc12	RAM network inh 9.2
COC(=O)C1C(=O)C(C(=O)/C=C/c2ccccc2)C(=O)CC1(C)C (centres undefined)	none (no result: sdo1 growth, Yeast lifespan up, Measles CPE, Yeast growth inh)
Cc1cc(S(=O)(=O)Nc2cccnc2)c(C)s1	none
